# Results reported in ChEMBL document CHEMBL1156681, “Synthesis, anti-bacterial, anti-asthmatic and anti-diabetic activities of novel N-substituted-2-(4-phenylethynyl-phenyl)-1H-benzimidazoles and N-substituted 2[4-(4,4-dimethyl-thiochroman-6-yl-ethynyl)-phenyl)-1H-benzimidazoles” (2008).
# The source made the active and inactive calls. The rule behind the calls is not given here.
# What was measured:
# Staphylococcus aureus [1] = assay: Antibacterial activity against Staphylococcus aureus at 500 ug/ml after 48 hrs by tube dilution method; format: functional, organism-based
# Procedure, shortened: (§1)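 Compounds dissolved in DMSO and tested by tube dilution at […]. Tubes were incubated at 37 °C for 48 h. Growth was scored against the DMSO control as poor, medium or confluent (no inhibition). MIC was taken from the dilution series. Cephalexin served as the reference antibacterial and DMSO as the solvent control.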
# Salmonella typhimurium [2] = assay: Antibacterial activity against Salmonella Typhimurium at 0.1 ug/ml after 48 hrs by tube dilution method; format: functional, organism-based; details: Salmonella enterica subsp. enterica serovar Typhimurium; procedure, shortened: as §1
# Salmonella typhimurium [3] = assay: Antibacterial activity against Salmonella Typhimurium at 10 ug/ml after 48 hrs by tube dilution method; format: functional, organism-based; details: Salmonella enterica subsp. enterica serovar Typhimurium; procedure, shortened: as §1
# Salmonella typhimurium [4] = assay: Antibacterial activity against Salmonella Typhimurium at 500 ug/ml after 48 hrs by tube dilution method; format: functional, organism-based; details: Salmonella enterica subsp. enterica serovar Typhimurium; procedure, shortened: as §1
# Staphylococcus aureus [5] = assay: Antibacterial activity against Staphylococcus aureus at 1 ug/ml after 48 hrs by tube dilution method; format: functional, organism-based; procedure, shortened: as §1
# Staphylococcus aureus [6] = assay: Antibacterial activity against Staphylococcus aureus at 10 ug/ml after 48 hrs by tube dilution method; format: functional, organism-based; procedure, shortened: as §1
# Salmonella typhimurium [7] = assay: Antibacterial activity against Salmonella Typhimurium at 1 ug/ml after 48 hrs by tube dilution method; format: functional, organism-based; details: Salmonella enterica subsp. enterica serovar Typhimurium; procedure, shortened: as §1
# Salmonella typhimurium [8] = assay: Antibacterial activity against Salmonella Typhimurium at 200 ug/ml after 48 hrs by tube dilution method; format: functional, organism-based; details: Salmonella enterica subsp. enterica serovar Typhimurium; procedure, shortened: as §1
# Staphylococcus aureus [9] = assay: Antibacterial activity against Staphylococcus aureus after 48 hrs by tube dilution method; format: functional; procedure, shortened: as §1
# [10] = biological target: T1, Tyrosine-protein phosphatase non-receptor type 1 (Homo sapiens) (UniProt P18031); assay: Inhibition of human recombinant PTP1B at 30 uM after 30 mins relative to control
# T1 sequence (whole entry): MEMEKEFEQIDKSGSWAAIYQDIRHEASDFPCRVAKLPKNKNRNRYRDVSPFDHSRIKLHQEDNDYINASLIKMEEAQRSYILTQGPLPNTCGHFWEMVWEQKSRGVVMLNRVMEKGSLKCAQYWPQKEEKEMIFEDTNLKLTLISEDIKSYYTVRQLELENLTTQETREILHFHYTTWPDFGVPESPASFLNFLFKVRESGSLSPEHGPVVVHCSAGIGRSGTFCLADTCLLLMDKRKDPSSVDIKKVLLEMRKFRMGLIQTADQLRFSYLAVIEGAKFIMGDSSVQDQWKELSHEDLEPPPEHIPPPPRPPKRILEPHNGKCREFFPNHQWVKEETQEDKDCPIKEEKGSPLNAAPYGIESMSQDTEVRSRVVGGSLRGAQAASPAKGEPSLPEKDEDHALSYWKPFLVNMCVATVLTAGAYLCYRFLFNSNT
# Procedure, shortened: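 In-house human recombinant PTP-1B (~35 ng) was assayed with p-nitrophenyl phosphate in 25 mM Hepes, 3 mM DTT and 1 mM EDTA, pH 7.4, with DMSO at ≤1%. Absorbance at 405 nm was monitored continuously at 30 °C for 30 min, then NaOH was added and 405 nm read again. Activity was expressed as % of control, and % inhibition as 100 minus activity.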
# Staphylococcus aureus [11] = assay: Antibacterial activity against Staphylococcus aureus at 0.1 ug/ml after 48 hrs by tube dilution method; format: functional, organism-based; procedure, shortened: as §1
# Staphylococcus aureus [12] = assay: Antibacterial activity against Staphylococcus aureus at 200 ug/ml after 48 hrs by tube dilution method; format: functional, organism-based; procedure, shortened: as §1
# [13] = biological target: Phosphodiesterase 4 (Homo sapiens) (UniProt P27815+Q08499+Q07343+Q08493); assay: Inhibition of human PDE4 at 1 uM after 20 mins; format: protein assay
# Salmonella typhimurium [14] = assay: Antibacterial activity against Salmonella Typhimurium after 48 hrs by tube dilution method; format: functional, Salmonella enterica subsp. enterica serovar Typhimurium; details: Salmonella enterica; procedure, shortened: as §1
# [15] = biological target: Dipeptidyl peptidase 4 (Homo sapiens) (UniProt P27487); assay: Inhibition of human recombinant DPP4 at 0.3 uM after 30 mins relative to control
# Procedure, shortened: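 Recombinant human DPP-IV (10 ng) was run in 25 mM Tris pH 7.4, 140 mM NaCl, 10 mM KCl and 1% BSA with Gly-Pro-AMC substrate. Compounds in DMSO were added, and AMC release was followed kinetically at 30 °C for 30 min (ex 380 / em 460 nm). Percent inhibition was calculated against the solvent-only control.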
# Dipeptidyl peptidase 4 (Homo sapiens), sequence (P27487 whole entry, looked up): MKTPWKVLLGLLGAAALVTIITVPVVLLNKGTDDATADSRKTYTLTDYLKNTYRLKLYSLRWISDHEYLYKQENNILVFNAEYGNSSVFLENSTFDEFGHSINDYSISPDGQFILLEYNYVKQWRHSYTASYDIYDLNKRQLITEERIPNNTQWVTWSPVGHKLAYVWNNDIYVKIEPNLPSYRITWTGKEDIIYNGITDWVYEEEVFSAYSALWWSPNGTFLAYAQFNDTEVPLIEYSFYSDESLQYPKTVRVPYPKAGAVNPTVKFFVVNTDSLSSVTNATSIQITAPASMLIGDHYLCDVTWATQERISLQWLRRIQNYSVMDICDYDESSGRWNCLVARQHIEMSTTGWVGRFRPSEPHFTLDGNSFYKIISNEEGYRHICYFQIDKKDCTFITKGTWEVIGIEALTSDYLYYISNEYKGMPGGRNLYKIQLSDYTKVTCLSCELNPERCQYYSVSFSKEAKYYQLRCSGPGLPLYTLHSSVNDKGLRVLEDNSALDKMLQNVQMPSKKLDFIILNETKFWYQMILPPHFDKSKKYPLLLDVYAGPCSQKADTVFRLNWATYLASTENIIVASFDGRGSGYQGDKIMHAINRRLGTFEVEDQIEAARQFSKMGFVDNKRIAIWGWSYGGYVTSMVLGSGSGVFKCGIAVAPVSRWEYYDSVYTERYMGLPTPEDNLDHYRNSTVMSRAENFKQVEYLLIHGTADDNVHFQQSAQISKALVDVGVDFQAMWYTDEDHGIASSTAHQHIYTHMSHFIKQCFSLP
SMILES,MIC (Staphylococcus aureus [9]) [µg/mL],inhibition [10] [%],inhibition [13] [%],MIC (Salmonella typhimurium [14]) [µg/mL],inhibition [15] [%],Activity (Staphylococcus aureus [1]),Activity (Salmonella typhimurium [2]),Activity (Salmonella typhimurium [3]),Activity (Salmonella typhimurium [4]),Activity (Staphylococcus aureus [5]),Activity (Staphylococcus aureus [6]),Activity (Salmonella typhimurium [7]),Activity (Salmonella typhimurium [8]),Activity (Staphylococcus aureus [11]),Activity (Staphylococcus aureus [12])
C(#Cc1ccc(-c2nc3ccccc3[nH]2)cc1)c1ccccc1,200,1.64,3.4,200,0,Active,inactive,inactive,Active,inactive,inactive,inactive,Active,inactive,Active
CCCCn1c(-c2ccc(C#Cc3ccc4c(c3)C(C)(C)CCS4)cc2)nc2ccccc21,200,0.15,19.9,200,5,Active,inactive,,Active,,,inactive,Active,inactive,Active
CCOC(=O)n1c(-c2ccc(C#Cc3ccc4c(c3)C(C)(C)CCS4)cc2)nc2ccccc21,500,0,16.9,500,7,Active,inactive,inactive,Active,inactive,inactive,inactive,,inactive,
CCOC(=O)n1c(-c2ccc(C#Cc3ccccc3)cc2)nc2ccccc21,500,27.7,16.5,500,0,Active,inactive,,Active,inactive,,inactive,,inactive,
CCn1c(-c2ccc(C#Cc3ccc4c(c3)C(C)(C)CCS4)cc2)nc2ccccc21,200,0,15.8,200,0,Active,inactive,inactive,Active,inactive,inactive,inactive,Active,inactive,Active
COC(=O)n1c(-c2ccc(C#Cc3ccc4c(c3)C(C)(C)CCS4)cc2)nc2ccccc21,200,0.97,17.9,200,5,Active,inactive,,Active,inactive,,inactive,Active,inactive,Active
CCCn1c(-c2ccc(C#Cc3ccc4c(c3)C(C)(C)CCS4)cc2)nc2ccccc21,500,7.38,17.3,500,0,Active,inactive,inactive,Active,inactive,inactive,inactive,,inactive,
CC1(C)CCSc2ccc(C#Cc3ccc(-c4nc5ccccc5n4S(=O)(=O)C(F)(F)F)cc3)cc21,500,0.52,22.6,200,9,Active,inactive,inactive,Active,inactive,inactive,inactive,Active,inactive,
CCCn1c(-c2ccc(C#Cc3ccccc3)cc2)nc2ccccc21,500,0,8.91,500,0,Active,inactive,,Active,inactive,inactive,inactive,,inactive,

# Second part, led by results:
MIC (Staphylococcus aureus [9]) [µg/mL],inhibition [10] [%],inhibition [13] [%],MIC (Salmonella typhimurium [14]) [µg/mL],inhibition [15] [%],SMILES,Activity (Staphylococcus aureus [1]),Activity (Salmonella typhimurium [2]),Activity (Salmonella typhimurium [3]),Activity (Salmonella typhimurium [4]),Activity (Staphylococcus aureus [5]),Activity (Staphylococcus aureus [6]),Activity (Salmonella typhimurium [7]),Activity (Salmonella typhimurium [8]),Activity (Staphylococcus aureus [11]),Activity (Staphylococcus aureus [12])
500,29,18.2,500,0,COC(=O)n1c(-c2ccc(C#Cc3ccccc3)cc2)nc2ccccc21,Active,inactive,inactive,Active,inactive,,inactive,,inactive,
500,8.42,22.3,200,9,Cn1c(-c2ccc(C#Cc3ccccc3)cc2)nc2ccccc21,Active,inactive,inactive,Active,inactive,inactive,inactive,Active,inactive,
500,1.94,21,500,0,CCCCOC(=O)n1c(-c2ccc(C#Cc3ccc4c(c3)C(C)(C)CCS4)cc2)nc2ccccc21,Active,inactive,,Active,inactive,,inactive,,inactive,
200,0,18.2,200,0,Cn1c(-c2ccc(C#Cc3ccc4c(c3)C(C)(C)CCS4)cc2)nc2ccccc21,Active,inactive,,Active,inactive,,inactive,Active,inactive,Active
500,0,19.4,500,3,CCCCn1c(-c2ccc(C#Cc3ccccc3)cc2)nc2ccccc21,Active,inactive,,Active,inactive,,inactive,,inactive,
200,0,22.6,200,0,Cc1ccc(S(=O)(=O)n2c(-c3ccc(C#Cc4ccccc4)cc3)nc3ccccc32)cc1,Active,inactive,inactive,Active,inactive,,inactive,Active,inactive,Active
200,2.42,0,200,0,CC1(C)CCSc2ccc(C#Cc3ccc(-c4nc5ccccc5[nH]4)cc3)cc21,Active,inactive,,Active,inactive,,inactive,Active,inactive,Active
